Measured values from different studies.
Target: Dual specificity tyrosine-phosphorylation-regulated kinase 1B (DYRK1B, Homo sapiens, UniProt Q9Y463)

CSc1cccnc1N1CCN(Cc2nc3ccccc3[nH]2)CC1  remaining binding (cell-free assay, competition with immobilised ligand; 1 µM): 91%
O=C(O)c1ccc2c(c1)nc(NCCc1cccc(Cl)c1)c1ncncc12  remaining activity (enzyme activity, inhibitor, radiometric; 1 µM): 114%
COc1cc2ncnc(Nc3ccc(Oc4ccccc4)cc3C)c2cc1OC  inhibition (enzyme activity, inhibitor; 1 µM): 0%
O=C(NCCCC1CCCCC1)c1ccc(CNC(=O)c2cnn(-c3ccccc3)c2C(F)(F)F)cc1  remaining binding (cell-free assay, competition with immobilised ligand; 0.1 µM): 100%
Cc1ccc(NC(=O)c2ccc(C)c(C(F)(F)F)c2)cc1C#Cc1nn(C2CCC(O)CC2)c2ncnc(N)c12 (stereo not drawn)  remaining signal (cell-free assay; 10 µM): 92%
O=C(O)c1ccc2c(c1)nc(Nc1ccccc1)c1ncncc12  remaining activity (enzyme activity, inhibitor, radiometric; 1 µM): 62%
CC/C(=N\NC(=O)NCc1cccc(O)c1)c1ccc(O)c(C)c1O  inhibition (enzyme activity, inhibitor; 0.1 µM): -5.1%
O=C(O)c1ccc2c(c1)nc(Nc1ccc3ccccc3c1)c1ncncc12  remaining activity (enzyme activity, inhibitor, radiometric; 1 µM): 41%
CCC(=N\O)/C(C)=C/c1ccc(F)cc1  remaining binding (cell-free assay, competition with immobilised ligand; 1 µM): 57%
O=C(CSc1nc2nccnc2c(=O)n1CCc1ccccc1)Nc1nccs1  inhibition (enzyme activity, inhibitor; 10 µM): -3%
Cn1cncc1C1=CN(c2ncnc3[nH]cnc23)CCS1  inhibition (enzyme activity, inhibitor, radiometric; 50 nM): 22.7%
O=C(O)c1ccc2c(c1)nc(NCc1ccccc1)c1ccncc12  remaining activity (enzyme activity, inhibitor, radiometric; 1 µM): 112%
Cc1cc(NC(=O)c2cccc3cc(-c4cccc5[nH]nc(N)c45)ccc23)ccc1F  activity vs control (enzyme activity, inhibitor; 0.1 µM): 95%
COc1cccc(CCNc2nc3cc(C(=O)O)ccc3c3cncnc23)c1  remaining activity (enzyme activity, inhibitor, radiometric; 1 µM): 112%
CN(C)C(=O)Cn1cc(-c2nc([C@@](C)(c3ccc(-c4cnc(N)nc4)cc3)C3CC3)no2)cn1  remaining binding (cell-free assay, competition with immobilised ligand; 1 µM): 98%
